# Calls of active or inactive are those of the source. The rule behind the calls is not given here.
# Key:
# Mus musculus [1] = experiment: Induction of interferon level in CD-1 mouse serum at 100 mg/kg, ip after 18 to 20 hrs by vesicular stomatitis virus plaque reduction assay; assay type: functional, organism-based; design: dose 100 mg/kg
# In short: (§1)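 Dosing was oral or ip in 15-g female CD-1 mice, at least three per dose level, with compound in sterile distilled water as a solution or suspension. Pooled sera were collected 18–20 hr after dosing. Interferon units/ml were quantified by a plaque reduction assay on mouse L cells with vesicular stomatitis virus challenge, run against an NIAID reference mouse interferon standard.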
# Mus musculus [2] = experiment: Induction of interferon level in CD-1 mouse serum at 400 mg/kg, po after 18 to 20 hrs by vesicular stomatitis virus plaque reduction assay; assay type: functional, organism-based; design: dose 400 mg/kg; in short: as §1
# Mus musculus [3] = experiment: Toxicity in CD-1 mouse at 300 mg/kg, ip; assay type: organism-based; design: dose 300 mg/kg, route intraperitoneal; conditions: in vivo
# Mus musculus [4] = experiment: Induction of interferon level in CD-1 mouse serum at 300 mg/kg, ip after 18 to 20 hrs by vesicular stomatitis virus plaque reduction assay; assay type: functional, organism-based; design: dose 300 mg/kg; in short: as §1
# Mus musculus [5] = experiment: Induction of interferon level >= 32 units/mL in ip dosed CD-1 mouse serum after 18 to 20 hrs by vesicular stomatitis virus plaque reduction assay; assay type: functional; conditions: CD-1, Serum, read-out: MED
# In short: (§2)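 Female CD-1 mice (15 g; at least three per dose) received compound dissolved or suspended in sterile distilled water, orally or ip. They were bled 18–20 hr later and sera pooled. Interferon was titrated by plaque reduction in mouse L cells challenged with vesicular stomatitis virus, with an NIAID reference mouse interferon standard. MED was the lowest dose giving ≥32 units/ml. Top doses were 400 mg/kg po and 300 mg/kg ip.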
# Mus musculus [6] = experiment: Induction of interferon level >= 32 units/mL in po dosed CD-1 mouse serum after 18 to 20 hrs by vesicular stomatitis virus plaque reduction assay; assay type: functional; conditions: CD-1, Serum, read-out: MED; in short: as §2
# Mus musculus [7] = experiment: Induction of interferon level in CD-1 mouse serum at 50 mg/kg, ip after 18 to 20 hrs by vesicular stomatitis virus plaque reduction assay; assay type: functional, organism-based; design: dose 50 mg/kg; in short: as §1
# Mus musculus [8] = experiment: Induction of interferon level in CD-1 mouse serum at 100 mg/kg, po after 18 to 20 hrs by vesicular stomatitis virus plaque reduction assay; assay type: functional, organism-based; design: dose 100 mg/kg; in short: as §1
# Mus musculus [9] = experiment: Acute toxicity in CD-1 mouse at 250 mg/kg, ip; assay type: organism-based; design: dose 250 mg/kg, route intraperitoneal; conditions: in vivo
# Mus musculus [10] = experiment: Acute toxicity in CD-1 mouse at 1600 mg/kg, po; assay type: organism-based; design: dose 1600 mg/kg, route oral; conditions: in vivo
# Mus musculus [11] = organism: Mus musculus; experiment: Acute toxicity in CD-1 mouse; assay type: organism-based; conditions: in vivo
# Mus musculus [12] = experiment: Induction of interferon level in CD-1 mouse serum at 17 mg/kg, ip after 18 to 20 hrs by vesicular stomatitis virus plaque reduction assay; assay type: functional, organism-based; design: dose 17 mg/kg; in short: as §1
# Mus musculus [13] = experiment: Toxicity in CD-1 mouse at 400 mg/kg, po; assay type: organism-based; design: dose 400 mg/kg, route oral; conditions: in vivo
# Mus musculus [14] = experiment: Induction of interferon level in CD-1 mouse serum at 9 mg/kg, ip after 18 to 20 hrs by vesicular stomatitis virus plaque reduction assay; assay type: functional, organism-based; design: dose 9 mg/kg; in short: as §1
# Mus musculus [15] = experiment: Induction of interferon level in CD-1 mouse serum at 200 mg/kg, po after 18 to 20 hrs by vesicular stomatitis virus plaque reduction assay; assay type: functional, organism-based; design: dose 200 mg/kg; in short: as §1
Compound,Activity (Mus musculus [1]),Activity (Mus musculus [3]),further results
Cc1nn(CCCN(C)C)c2nc3ccccc3c(NCCCN(C)C)c12.Cl,inactive,Toxic,Activity (Mus musculus [2]): inactive
CCn1nc(C)c2c(NCCCN(C)C)c3ccccc3nc21.Cl,inactive,Toxic,Activity (Mus musculus [4]): inactive; Activity (Mus musculus [2]): inactive
Cc1nn(C)c2nc3ccccc3c(NCCCN3CCOCC3)c12.Cl,,,Activity (Mus musculus [2]): inactive; minimal effective dose (Mus musculus [5]): 300 mg/kg
Cc1nn(C)c2nc3ccc(I)cc3c(NCCCN(C)C)c12.Cl,inactive,Toxic,minimal effective dose (Mus musculus [6]): ≥ 400 mg/kg
Cc1nn(C)c2nc3ccccc3c(NCCc3ccccn3)c12.Cl,,Toxic,Activity (Mus musculus [7]): inactive
CN(C)CCCNc1c2ccccc2nc2ccccc12.Cl,,,Activity (Mus musculus [2]): inactive; minimal effective dose (Mus musculus [5]): ≥ 300 mg/kg
Cc1nn(C)c2nc3ccccc3c(NCc3cccnc3)c12.Cl,inactive,Toxic,
CCc1nn(C)c2nc3ccccc3c(NCCCN(C)C)c12.Cl,inactive,Toxic,minimal effective dose (Mus musculus [6]): 200 mg/kg
Cc1nn(C)c2nc3ccccc3c(NCCN3CCCC3)c12.Cl,inactive,Toxic,
Cc1nn(C)c2nc3ccccc3c(NCCCNC34CC5CC(CC(C5)C3)C4)c12.Cl,,Toxic,Activity (Mus musculus [8]): inactive
Cc1nn(C)c2nc3ccccc3c(N3CCC(CCN(C)C)CC3)c12.Cl,,Toxic,Activity (Mus musculus [7]): inactive
CCCCN(CCCC)CCCNc1c2ccccc2nc2c1c(C)nn2C.Cl,inactive,Toxic,
Cc1nn(C)c2nc3ccccc3c(NCCCN3CCCC3=O)c12.Cl,inactive,Toxic,
Cc1cccc2c(NCCCN(C)C)c3c(C)nn(C)c3nc12.Cl,inactive,Toxic,
CCc1n[nH]c2nc3ccccc3c(NCCCN(C)C)c12.Cl,inactive,Toxic,
Cc1nn(C)c2nc3cc(C(F)(F)F)ccc3c(NCCCN(C)C)c12.Cl,inactive,Toxic,
Cc1nn(C)c2nc3ccccc3c(NCCCN(C)C)c12.Cl,,,Activity (Mus musculus [9]): Toxic; Activity (Mus musculus [10]): Toxic; minimal effective dose (Mus musculus [6]): 200 mg/kg; minimal effective dose (Mus musculus [5]): 100 mg/kg
Cc1nn(C)c2nc3ccccc3c(NCCC3CCCN3C)c12.Cl (centres undefined),inactive,Toxic,
Cc1ccc2c(NCCCN(C)C)c3c(C)nn(C)c3nc2c1.Cl,,,Activity (Mus musculus [2]): inactive; minimal effective dose (Mus musculus [6]): 50 mg/kg; Activity (Mus musculus [11]): Toxic; minimal effective dose (Mus musculus [5]): 50 mg/kg
Cc1nn(CCCN(C)C)c2nc3ccccc3c(Cl)c12.Cl,,Toxic,Activity (Mus musculus [12]): inactive
COc1ccc(Cl)c2c(NCCCN(C)C)c3c(C)nn(C)c3nc12.Cl,,,Activity (Mus musculus [8]): inactive; Activity (Mus musculus [13]): Toxic

Compound,Activity (Mus musculus [1]),Activity (Mus musculus [3]),further results
CCOC(=O)c1cnc2c(c(C)nn2C)c1NCCCN(C)C,,,Activity (Mus musculus [8]): inactive
CCc1ccc2nc3c(c(C)nn3C)c(NCCCN(C)C)c2c1.Cl,inactive,Toxic,minimal effective dose (Mus musculus [6]): 200 mg/kg
Cc1nn(CCCN(C)C)c2nc3ccccc3cc12.Cl,inactive,Toxic,
Cc1nn(CCNCCCN(C)C)c2nc3ccccc3c(NCCCN(C)C)c12.Cl,,Toxic,Activity (Mus musculus [14]): inactive
Cc1nn(C)c2nc3ccccc3c(NCCCN3CCCCC3)c12.Cl,inactive,Toxic,minimal effective dose (Mus musculus [6]): 200 mg/kg
CCC1CCC(C)N(CCCNc2c3ccccc3nc3c2c(C)nn3C)C1.Cl (centres undefined),inactive,Toxic,
Cc1nn(C)c2nc3ccccc3c(NCCc3ccncc3)c12.Cl,,Toxic,Activity (Mus musculus [12]): inactive; Activity (Mus musculus [14]): inactive
Cc1nn(CC(F)(F)F)c2nc3ccccc3c(NCCCN(C)C)c12.Cl,inactive,Toxic,
COc1cc2nc3c(c(C)nn3C)c(NCCCN(C)C)c2c(OC)c1OC.Cl,,,Activity (Mus musculus [13]): Toxic; Activity (Mus musculus [15]): inactive
CCc1ccc2c(NCCCN(C)C)c3c(C)nn(C)c3nc2c1.Cl,inactive,Toxic,minimal effective dose (Mus musculus [6]): 200 mg/kg
COC(=O)Cn1nc(C)c2c(NCCCN(C)C)c3ccccc3nc21.Cl,inactive,Toxic,
Cc1nn(C)c2nc3ccccc3c(NC3CC3)c12.Cl,,Toxic,Activity (Mus musculus [8]): inactive
Cc1nn(C)c2nc3ccccc3c(OCCCN(C)C)c12.Cl,,Toxic,Activity (Mus musculus [7]): inactive
Cc1nn(C)c2nc3ccc(Cl)cc3c(NCCCN(C)C)c12.Cl,inactive,Toxic,
COc1ccc2nc3c(c(C)nn3C)c(NCCCN(C)C)c2c1.Cl,inactive,Toxic,minimal effective dose (Mus musculus [6]): 200 mg/kg
Cc1nn(C)c2nc3ccc([N+](=O)[O-])cc3c(NCCCN(C)C)c12.Cl,inactive,Toxic,
Cc1cccc2nc3c(c(C)nn3C)c(NCCCN(C)C)c12.Cl,inactive,Toxic,Activity (Mus musculus [2]): inactive
Cc1nn(Cc2ccccc2)c2nc3ccccc3c(NCCCN(C)C)c12.Cl,inactive,Toxic,
Cc1nn(C(C)C)c2nc3ccccc3c(NCCCN(C)C)c12.Cl,,Toxic,Activity (Mus musculus [7]): inactive
Cc1nn(C)c2nc3ccccc3c(SCCCN(C)C)c12.Cl,,Toxic,Activity (Mus musculus [7]): inactive; Activity (Mus musculus [15]): inactive
Cc1nn(C)c2nc3c(c(NCCCN(C)C)c12)CCCC3,inactive,,Activity (Mus musculus [2]): inactive
